Measured values of several laboratories.
Target: Dual specificity mitogen-activated protein kinase kinase 6 (MAP2K6, Homo sapiens, UniProt P52564)
Residues used in one study (P52564 1-334): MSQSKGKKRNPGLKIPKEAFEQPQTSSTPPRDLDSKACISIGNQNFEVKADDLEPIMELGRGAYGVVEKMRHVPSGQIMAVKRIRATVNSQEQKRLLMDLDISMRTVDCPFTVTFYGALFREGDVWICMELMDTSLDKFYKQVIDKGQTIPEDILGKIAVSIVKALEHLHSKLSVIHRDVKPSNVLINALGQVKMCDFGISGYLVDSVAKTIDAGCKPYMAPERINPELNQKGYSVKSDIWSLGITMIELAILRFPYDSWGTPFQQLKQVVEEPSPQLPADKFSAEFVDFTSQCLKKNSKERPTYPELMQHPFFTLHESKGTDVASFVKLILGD

SMILES	test	conditions	remaining binding
CNC(=O)[C@@]12C[C@@H]1[C@@H](n1cnc3c(NC)nc(C#Cc4ccc(Cl)s4)nc31)[C@H](O)[C@@H]2O	binding, competition with immobilised ligand	10 µM	17%
CCN1CCN(Cc2ccc(C(=O)Nc3ccc(C)c(Oc4ccc5c(c4)CC(=O)N5)c3)cc2C(F)(F)F)CC1	binding, competition with immobilised ligand	1 µM	100%
CN(c1nccc(-c2cnn3ncccc23)n1)C1CC1	binding	1 µM	100%
C[C@@H](c1ccc(-n2cnc3c(N)ncnc32)cc1)N1CCc2nn(C)c(Cc3ccccc3)c2C1=O	binding, competition with immobilised ligand	0.1 µM	90%
O=C(NCCCN1CCOCC1)c1ccc(Nc2ncc(Cl)c(-c3ccc(Cl)s3)n2)cc1	binding, competition with immobilised ligand	1 µM	87%
N[C@H]1CCN(c2nccc(-c3cnn4ncccc34)n2)C1	binding	1 µM	100%
CS(=O)(=O)N1CCCC(NC(=O)[C@H](CCC2CCCCC2)NC(=O)c2ccc(CNC(=O)c3cnc4ccccn34)cc2)C1 (stereo partly drawn)	cell-free assay, competition with immobilised ligand	0.1 µM	72%
F[C@@H]1CCN(c2nccc(-c3cnn4ncccc34)n2)C1	binding	1 µM	100%
O=C(c1ccc(Nc2nccc(-c3cc4ccccc4s3)n2)cc1)N1CCC(N2CCCC2)CC1	binding, competition with immobilised ligand	1 µM	33%
COc1cnc(Nc2cccc(S(N)(=O)=O)c2)nc1N1CCN(c2ccccc2)C(=O)C1	binding, competition with immobilised ligand	1 µM	100%
CNC(=O)Nc1ccc2c(c1)CC[C@@]21OC(=O)N(CC(=O)N(Cc2ccc(F)cc2)[C@@H](C)C(F)(F)F)C1=O	cell-free assay, competition with immobilised ligand	1 µM	100%
CNC(=O)[C@@H]1CC[C@@H](n2c(-c3ccc4cnccc4c3)nc3ccc(C(=O)NCc4cccc(C(N)=O)c4)cc32)C1	binding, competition with immobilised ligand	1 µM	100%
COc1ccnn2ncc(-c3ccnc(N(C)C)n3)c12	binding	1 µM	100%
CS(=O)(=O)N1CCCC(NC(=O)[C@H](CCC2CCCCC2)NC(=O)c2ccc(CNc3ncnc4c3nnn4-c3ccccc3)cc2)C1 (stereo partly drawn)	cell-free assay, competition with immobilised ligand	0.1 µM	67%
CC1CCCN1c1nccc(-c2cnn3ncccc23)n1 (stereo not drawn)	binding	1 µM	100%
Cn1nc(C(=O)NCc2ccc(C(=O)O)cc2)cc1-c1ccc2[nH]ccc2c1	cell-free assay, competition with immobilised ligand	0.1 µM	100%
c1cncc(-c2cccc(Nc3nccc(NC4CCCCC4)n3)c2)c1	binding, competition with immobilised ligand	10 µM	79%
O=C(Nc1c[nH]nc1C(=O)NC1CCNCC1)c1cc(F)cc(F)c1	binding, competition with immobilised ligand	1 µM	100%
CO[C@@H](C)c1c(Nc2ccc([C@@H](N(C)C(=O)C3CCS(=O)(=O)CC3)C(F)(F)F)cc2)cnc2cc(Cl)nn12	cell-free assay, competition with immobilised ligand	1 µM	92%
CN(CCCC(F)(F)F)c1nccc(-c2cnn3ncccc23)n1	binding	1 µM	100%
Cn1nc(C(F)(F)F)cc1-c1cnc(N2CCc3cc(S(=O)(=O)Nc4c(F)cc(Cl)cc4F)cc(N4CCCC4=O)c32)nc1	cell-free assay, competition with immobilised ligand	1 µM	100%
O=C(c1ccc(Nc2ncc(Cl)c(-c3cc4ccccc4s3)n2)cc1)N1CCC(N2CCCC2)CC1	binding, competition with immobilised ligand	1 µM	37%
C[C@H]1CCN(c2nccc(-c3cnn4ncccc34)n2)C1	binding	1 µM	100%
Nc1cnc(N2CCc3cc(S(=O)(=O)Nc4c(F)cc(Cl)cc4F)cc(N4CCCC4=O)c32)nc1	cell-free assay, competition with immobilised ligand	1 µM	71%
